From ChEMBL document CHEMBL1140981, “Substrate optimization for monitoring cathepsin C activity in live cells” (Bioorg Med Chem, 2009) come the findings set out here.

Calls of active or inactive are those of the source. The calls are words filed in the database; no cut-off is given here.

The target in experiment [1] is T1, Dipeptidyl peptidase 1 (Homo sapiens, UniProt P53634). Nature of the experiment: Inhibition of human recombinant cathepsin C by fluorescence assay. An outline of the steps: (§1)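 Recombinant human enzyme was preincubated with inhibitor for 20 min. Substrate was then added: H-Arg-AMC for cathepsin H, H₂N-Gly-Phe-AMC for cathepsin C. Buffer was 100 mM NaOAc, 1 mM EDTA, 0.01% Brij-35, 5 mM DTT, pH 5.5, 37 °C. AMC release was read by fluorescence, ex 380/em 450 nm. Progress curves were fitted to the Morrison equation, and apparent values were converted to Ki assuming competitive inhibition.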

The target of the next experiment is Cathepsin B (Homo sapiens, UniProt P07858). Nature of the experiment: Inhibition of human recombinant cathepsin B by fluorescence assay.
The next experiment concerns the target Cathepsin S (Homo sapiens, UniProt P25774). Kind of experiment: Inhibition of human recombinant cathepsin S by fluorescence assay.
For experiment [2], the target named is T1, Dipeptidyl peptidase 1. Nature of the experiment: Inhibition of cathepsin C in human B721 cells by FACS assay. It is filed as cell-based. An outline of the steps:
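B721 EBV-immortalized B cells were washed and resuspended in serum-free, phenol red-free RPMI 1640 at 1 × 10⁶ cells/mL. Cells were pretreated with compound or DMSO (final 10, 3.3, 1.1, 0.37, 0.12, 0 μM) for 30 min at 37 °C, 5% CO2. (H₂N-Abu-Hph)₂-rhodamine (final 2 μM) and propidium iodide (4 μg/mL) were added. Flow cytometry read ex 488/em 530 nm at three time points 15 min apart.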
(In general: In flow cytometry, cells or beads pass a laser one at a time.)

Experiment [3] has as its target T1, Dipeptidyl peptidase 1. Nature of the experiment: Blockade of conjugation of cathepsin C in human B721 cells to I125-labeled (S)-2-amino-N-((S)-1-(4-hydroxy-3-iodophenylsulfonyl)-5-phenylpent-1-en-3-yl)pentanamide pretreated for 30 mins before addition of I125-labeled (S)-2-amino-N-((S)-1-(4-hydroxy-3-iodophenylsulfonyl)-5-phenylpent-1-en-3-yl)pentanamide by SDS-PAGE. It is filed as cell-based. Put shortly:
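B721 cells at 1 × 10⁶ cells/mL were preincubated with compound or DMSO (final 50, 10, 1, 0.1, 0 μM) for 30 min at 37 °C, 5% CO2. ¹²⁵I-labeled probe was then added at 2 nM for another 30 min at 37 °C. Cells were pelleted, lysed and boiled. Labeled cathepsin C was resolved by SDS–PAGE and quantified by phosphorimaging.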

The next experiment has as its target T2, Pro-cathepsin H (Homo sapiens, UniProt P09668).
T2 sequence (P09668 whole entry): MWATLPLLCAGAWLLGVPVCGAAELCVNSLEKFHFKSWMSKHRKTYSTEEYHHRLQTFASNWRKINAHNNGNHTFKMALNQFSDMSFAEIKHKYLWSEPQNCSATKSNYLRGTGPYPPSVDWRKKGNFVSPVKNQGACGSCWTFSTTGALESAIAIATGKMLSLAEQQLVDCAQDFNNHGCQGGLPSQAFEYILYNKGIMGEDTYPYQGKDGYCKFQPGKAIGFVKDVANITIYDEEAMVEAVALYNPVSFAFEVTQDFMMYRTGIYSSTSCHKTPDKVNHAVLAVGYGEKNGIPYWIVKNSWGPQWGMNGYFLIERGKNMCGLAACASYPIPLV
Kind of experiment: Inhibition of human recombinant cathepsin H by fluorescence assay. Put shortly: as §1

The target of a further experiment is T3, Cathepsin K (Homo sapiens, UniProt P43235).
T3 sequence (P43235 whole entry): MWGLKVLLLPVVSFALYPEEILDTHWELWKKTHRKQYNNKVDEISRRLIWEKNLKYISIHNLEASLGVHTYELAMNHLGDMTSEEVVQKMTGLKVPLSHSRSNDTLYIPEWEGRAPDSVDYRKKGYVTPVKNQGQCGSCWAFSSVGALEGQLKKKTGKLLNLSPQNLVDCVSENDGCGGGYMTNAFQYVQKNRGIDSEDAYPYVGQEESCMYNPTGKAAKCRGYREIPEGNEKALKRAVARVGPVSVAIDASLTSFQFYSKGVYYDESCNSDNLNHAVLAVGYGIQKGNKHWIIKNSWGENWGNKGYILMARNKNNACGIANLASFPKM
Nature of the experiment: Inhibition of human recombinant cathepsin K by fluorescence assay.

In experiment [4] the target is T1, Dipeptidyl peptidase 1. Nature of the experiment: Binding affinity to cathepsin C in human B721 cells assessed as cellular compound turnover in presence of (S)-2-Amino-pentanoic acid ((S)-3-methanesulfonyl-1-phenethyl-allyl)-amide. It is filed as cell-based.
The target in experiment [5] is Procathepsin L (Homo sapiens) (UniProt P07711). Nature of the experiment: Inhibition of human recombinant cathepsin L by fluorescence assay.
Experiment [6] is filed under the species Homo sapiens. Kind of experiment: Selectivity for human recombinant cathepsin C over human recombinant cathepsin B.
Experiment [7] is filed under the species Homo sapiens. Nature of the experiment: Selectivity for human recombinant cathepsin C over human recombinant cathepsin H.
The species entered for experiment [8] is Homo sapiens. Kind of experiment: Selectivity for human recombinant cathepsin C over human recombinant cathepsin L.
Experiment [9] is filed under the species Homo sapiens. Kind of experiment: Selectivity for human recombinant cathepsin C over human recombinant cathepsin K.
The species named for experiment [10] is Homo sapiens. Nature of the experiment: Selectivity for human recombinant cathepsin C over human recombinant cathepsin S.

T1 sequence (P53634 25-134 limits assumed): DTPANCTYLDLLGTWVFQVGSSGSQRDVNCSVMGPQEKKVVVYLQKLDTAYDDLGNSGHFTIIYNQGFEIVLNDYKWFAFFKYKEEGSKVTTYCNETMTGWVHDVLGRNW
T1 sequence (P53634 231-394 limits assumed): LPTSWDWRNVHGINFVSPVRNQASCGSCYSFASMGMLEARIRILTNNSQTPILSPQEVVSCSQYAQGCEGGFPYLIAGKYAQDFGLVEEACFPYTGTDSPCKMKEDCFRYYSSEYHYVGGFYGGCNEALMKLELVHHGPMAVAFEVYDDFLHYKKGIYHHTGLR
T1 sequence (P53634 395-463 limits assumed): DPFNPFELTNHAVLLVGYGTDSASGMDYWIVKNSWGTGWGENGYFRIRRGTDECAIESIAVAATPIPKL
Sequence of Cathepsin S (P25774 whole entry): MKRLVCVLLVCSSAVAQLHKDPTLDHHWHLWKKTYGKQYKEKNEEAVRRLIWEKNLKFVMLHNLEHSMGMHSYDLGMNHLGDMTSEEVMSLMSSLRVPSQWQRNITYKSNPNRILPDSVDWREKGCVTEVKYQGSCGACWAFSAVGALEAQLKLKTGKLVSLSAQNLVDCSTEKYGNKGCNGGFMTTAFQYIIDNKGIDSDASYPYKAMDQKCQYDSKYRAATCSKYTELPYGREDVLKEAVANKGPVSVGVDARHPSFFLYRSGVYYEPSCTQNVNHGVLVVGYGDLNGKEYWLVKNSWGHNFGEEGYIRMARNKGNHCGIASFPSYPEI
Sequence of Procathepsin L (Homo sapiens) (P07711 114-333 limits assumed): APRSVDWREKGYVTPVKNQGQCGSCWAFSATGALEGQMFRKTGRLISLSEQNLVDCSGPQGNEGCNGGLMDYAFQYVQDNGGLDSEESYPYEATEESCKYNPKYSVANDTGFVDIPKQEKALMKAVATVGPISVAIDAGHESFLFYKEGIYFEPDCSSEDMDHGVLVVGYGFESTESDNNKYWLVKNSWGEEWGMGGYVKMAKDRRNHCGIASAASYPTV

What is called Ki is the equilibrium dissociation constant of an inhibitor or competing ligand from its target. The term IC50 denotes the point on the concentration scale where inhibition reaches its midpoint. In the case of `CC[C@H](N)C(=O)N[C@H](C#N)Cc1ccc(-c2ccccc2)cc1`, the INH at Dipeptidyl peptidase 1 [1] is 1.5 nM. For the same compound, the Ki was greater than 100 µM on Cathepsin B, greater than 100 µM at Cathepsin S, 3.7 µM on Pro-cathepsin H and 18 µM on Cathepsin K. Besides, the figures for the IC50 against Dipeptidyl peptidase 1 [2] and on Dipeptidyl peptidase 1 [3] were 6.1 µM and 10 µM, respectively.

For the compound `CCC[C@H](N)C(=O)N[C@@H](CCc1ccccc1)C(=O)Nc1ccc2c(c1)Oc1cc(NC(=O)[C@H](CCc3ccccc3)NC(=O)[C@@H](N)CCC)ccc1C21OC(=O)c2ccccc21`, the outcome at Dipeptidyl peptidase 1 [4] was inactive.

As to `CCC[C@H](N)C(=O)N[C@H](/C=C/S(=O)(=O)c1ccccc1)CCc1ccccc1`, the INH at Dipeptidyl peptidase 1 [1] was 0.2 nM; in experiment [5], 20 nM. Moreover, the Ki worked out at 1.1 µM at Cathepsin B, 0.0055 µM on Cathepsin S, 0.137 µM on Pro-cathepsin H and 0.12 µM at Cathepsin K. In addition, the Activity in the experiment listed under Homo sapiens [6], in the experiment filed under Homo sapiens [7], in the experiment listed under Homo sapiens [8], in the experiment listed under Homo sapiens [9] and in the experiment filed under Homo sapiens [10] was 75 in each case. The IC50 was found to be 0.07 µM on Dipeptidyl peptidase 1 [2] and 0.1 µM on Dipeptidyl peptidase 1 [3].

Regarding `CC[C@H](N)C(=O)N[C@@H](CCc1ccccc1)C(=O)Nc1ccc2c(c1)Oc1cc(NC(=O)[C@H](CCc3ccccc3)NC(=O)[C@@H](N)CC)ccc1C21OC(=O)c2ccccc21`, the result on Dipeptidyl peptidase 1 [4] was inactive.

With `O=C1OC2(c3ccc(NC(=O)[C@H](CCc4ccccc4)NC(=O)[C@@H]4CCCN4)cc3Oc3cc(NC(=O)[C@H](CCc4ccccc4)NC(=O)[C@@H]4CCCN4)ccc32)c2ccccc21`, on Dipeptidyl peptidase 1 [4], the result was inactive.

For the compound `CC(C)C[C@H](NC(=O)N1CCOCC1)C(=O)N[C@H](/C=C/S(=O)(=O)c1ccccc1)CCc1ccccc1`, on Dipeptidyl peptidase 1 [1], the INH amounted to 1800 nM. Also, the Ki at Cathepsin B is 0.064 µM; at Cathepsin S, less than 0.0001 µM; at Pro-cathepsin H, 1.4 µM; at Cathepsin K, 0.0012 µM. Further, the IC50 against Dipeptidyl peptidase 1 [2] was 2.6 µM; on Dipeptidyl peptidase 1 [3] it was 4 µM.
